From ChEMBL document CHEMBL2086325, “Suppression of autoimmune arthritis by Celastrus-derived Celastrol through modulation of pro-inflammatory chemokines” (Bioorg Med Chem, 2012)
Activity calls are given as the source filed them.

How the values were obtained:
Rattus norvegicus [1] = test: Antiarthritic effect in Lewis rat adjuvant-induced arthritis model serum assessed as reduction in IL-1beta production at 200 ug, ip starting from arthritis onset and continued uninterrupted until study end by cytokine multiplex assay; format: functional, organism-based
Method in brief: (§1)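 Arthritic Lewis rats (Mtb 1.5 mg s.c. in mineral oil) were given 200 μg/rat i.p. daily from onset until the day before harvest; controls received DMSO/PBS vehicle. On d 18, blood was taken by cardiac puncture after euthanasia and serum stored at −80 °C. Serum pooled from 4 rats was assayed in triplicate by multiplex.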

Rattus norvegicus [2] = test: Antiarthritic effect in Lewis rat adjuvant-induced arthritis model serum assessed as reduction in IL6 production at 200 ug, ip starting from arthritis onset and continued uninterrupted until study end by cytokine multiplex assay; format: functional, organism-based; method in brief: as §1
Rattus norvegicus [3] = test: Antiarthritic effect in Lewis rat adjuvant-induced arthritis model lymph node cells restimulated with sonicated Mtb post isolation assessed as reduction in RANTES production at 200 ug, ip starting from arthritis onset and continued uninterrupted until study end by cytokine multiplex assay; format: functional, organism-based
Method in brief: (§2)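 Male Lewis rats were immunized s.c. with heat-killed Mtb H37Ra (1.5 mg/rat) in mineral oil. From arthritis onset they received 200 μg/rat i.p. daily (DMSO stock diluted in PBS); controls got 1.2% DMSO in PBS. On d 18, draining lymph node or synovial-infiltrating cells were cultured at 1.5 × 10^6/well in 2% FBS medium ± sonicated Mtb (10 μg/ml) for 24 h. Supernatants were analysed by multiplex.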

Rattus norvegicus [4] = test: Antiarthritic effect in Lewis rat adjuvant-induced arthritis model lymph node cells restimulated with sonicated Mtb post isolation assessed as reduction in IL-1beta production at 200 ug, ip starting from arthritis onset and continued uninterrupted until study end by cytokine multiplex assay; format: functional, organism-based; method in brief: as §2
Rattus norvegicus [5] = test: Antiarthritic effect in Lewis rat adjuvant-induced arthritis model lymph node cells restimulated with sonicated Mtb post isolation assessed as reduction in IL6 production at 200 ug, ip starting from arthritis onset and continued uninterrupted until study end by cytokine multiplex assay; format: functional, organism-based; method in brief: as §2
Rattus norvegicus [6] = test: (§3) Antiarthritic effect in Lewis rat adjuvant-induced arthritis model synovial infiltrating cells restimulated with sonicated Mtb post isolation assessed as reduction in GRO/KC production at 200 ug, ip starting from arthritis onset and continued uninterrupted until study end by cytokine multiplex assay; format: functional, organism-based; method in brief: as §2
Rattus norvegicus [7] = test: Antiarthritic effect in Lewis rat adjuvant-induced arthritis model synovial infiltrating cells restimulated with sonicated Mtb post isolation assessed as reduction in RANTES production at 200 ug, ip starting from arthritis onset and continued uninterrupted until study end by cytokine multiplex assay; format: functional, organism-based; method in brief: as §2
Rattus norvegicus [8] = test: as §3, with “TNFalpha” for “GRO/KC”; format: functional, organism-based; method in brief: as §2
Rattus norvegicus [9] = species on record: Rattus norvegicus; test: Antiarthritic effect in sonicated Mtb-stimulated spleen adherent cells isolated from Lewis rat adjuvant-induced arthritis model assessed as reduction in MIP-1alpha production pre-incubated with compound for 30 mins before stimulation with sonicated-Mtb for 48 hrs by multiplex assay; format: functional, tissue-based
Rattus norvegicus [10] = species on record: Rattus norvegicus; test: Antiarthritic effect in IL-1beta-stimulatedspleen adherent cells isolated from Lewis rat adjuvant-induced arthritis model assessed as reduction in MIP-1alpha production pre-incubated with compound for 30 mins before stimulation with IL-1beta for 48 hrs by multiplex assay; format: functional, tissue-based; settings: Spleen
Rattus norvegicus [11] = species on record: Rattus norvegicus; test: Antiarthritic effect in IL-1beta-stimulatedspleen adherent cells isolated from Lewis rat adjuvant-induced arthritis model assessed as reduction in RANTES production pre-incubated with compound for 30 mins before stimulation with IL-1beta for 48 hrs by multiplex assay; format: functional, tissue-based; settings: Spleen
Rattus norvegicus [12] = test: Antiarthritic effect in Lewis rat adjuvant-induced arthritis model spleen adherent cells restimulated with sonicated Mtb post isolation assessed as reduction in CCR3 expression at 200 ug, ip starting from arthritis onset and continued uninterrupted until study end by qPCR; format: functional, organism-based
Method in brief: (§4)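 From onset of Mtb-induced arthritis, rats received 200 μg/rat i.p. daily or vehicle. Spleen adherent cells harvested on d 18 (1.5–2.0 × 10^6 cells/well) were cultured in medium or with sonicated Mtb (10 μg/ml) for 24 h. Receptor mRNA was quantified by qPCR after TRIzol RNA isolation and cDNA synthesis, normalized to HGPRT and reported as relative message.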

Rattus norvegicus [13] = test: Antiarthritic effect in Lewis rat adjuvant-induced arthritis model spleen adherent cells restimulated with sonicated Mtb post isolation assessed as reduction in CCR5 expression at 200 ug, ip starting from arthritis onset and continued uninterrupted until study end by qPCR; format: functional, organism-based; method in brief: as §4
Rattus norvegicus [14] = test: Antiarthritic effect in Lewis rat adjuvant-induced arthritis model spleen adherent cells restimulated with sonicated Mtb post isolation assessed as reduction in CXCR1 expression at 200 ug, ip starting from arthritis onset and continued uninterrupted until study end by qPCR analysis; format: functional, organism-based; method in brief: as §4
Rattus norvegicus [15] = test: Antiarthritic effect in Lewis rat adjuvant-induced arthritis model spleen adherent cells restimulated with sonicated Mtb post isolation assessed as reduction in CXCR2 expression at 200 ug, ip starting from arthritis onset and continued uninterrupted until study end by qPCR; format: functional, organism-based; method in brief: as §4
Rattus norvegicus [16] = test: Antiarthritic effect in Lewis rat adjuvant-induced arthritis model spleen adherent cells restimulated with sonicated Mtb post isolation assessed as reduction in CXCR4 expression at 200 ug, ip starting from arthritis onset and continued uninterrupted until study end by qPCR; format: functional, organism-based; method in brief: as §4
Rattus norvegicus [17] = species on record: Rattus norvegicus; test: Increase in CCR1 protein surface expression in sonicated Mtb-stimulated spleen adherent cells isolated from Lewis rat adjuvant-induced arthritis model pre-incubated with 0.1 to 0.3 uM compound before stimulation with sonicated Mtb for 24 hrs by flow cytometry; format: functional, tissue-based
Method in brief: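 Spleen adherent cells from arthritic rats were stimulated 24 h with sonicated Mtb in vitro, with or without compound. Cells were detached with TrypLE for 10 min, washed, and surface-stained 30 min with anti-CD11b/c PerCP-eFluor 710 and cross-reactive anti-human CCR1 Alexa Fluor 647. Cells were fixed in 1% formaldehyde and analysed by flow cytometry, with IgG2a/IgG2b isotype controls.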

[18] = Increase in CCR1 protein surface expression in sonicated Mtb-stimulated spleen adherent cells isolated Inhibition of cell migration of RANTES-stimulated spleen adherent cells isolated from Lewis rat adjuvant-induced arthritis model at 0. 3 uM by Transwell cell migration assay; format: functional
Method in brief: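 Transwell assay with 8-μm polycarbonate inserts. Spleen adherent cells (1 × 10^6) from arthritic rats were placed in the upper chamber; the lower chamber held serum-free RPMI with RANTES (50 ng/ml) ± compound (0.1, 0.3 μM). Cells migrated 24 h at 37 °C, 5% CO2. Lower-surface cells were fixed in 4% formaldehyde, DAPI-stained, imaged at 10× and counted by image analysis. RANTES alone was set as 100%.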

Rattus norvegicus [19] = test: Antiarthritic effect in Lewis rat adjuvant-induced arthritis model spleen adherent cells restimulated with sonicated Mtb post isolation assessed as reduction in MCP1 production at 200 ug, ip starting from arthritis onset and continued uninterrupted until study end by cytokine multiplex assay; format: functional, organism-based
Method in brief: (§5)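 Mtb-immunized male Lewis rats were dosed 200 μg/rat i.p. daily from arthritis onset (vehicle: 1.2% DMSO/PBS). Spleen adherent cells were prepared on d 18, plated at 1.5 × 10^6/well in 2% FBS medium and restimulated with sonicated Mtb (10 μg/ml) for 24 h. Supernatant chemokines and cytokines were measured by Luminex multiplex. Mean ± SD of triplicates from 4–5 rats.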

Rattus norvegicus [20] = test: Antiarthritic effect in Lewis rat adjuvant-induced arthritis model spleen adherent cells restimulated with sonicated Mtb post isolation assessed as reduction in IL6 production at 200 ug, ip starting from arthritis onset and continued uninterrupted until study end by cytokine multiplex assay; format: functional, organism-based; method in brief: as §5

CC1=C(O)C(=O)C=C2C1=CC=C1[C@@]2(C)CC[C@@]2(C)[C@@H]3C[C@](C)(C(=O)O)CC[C@]3(C)CC[C@]12C [CELASTROL]
inactive: Activity (Rattus norvegicus [2]) | Activity (Rattus norvegicus [3]) | Activity (Rattus norvegicus [4]) | Activity (Rattus norvegicus [5]) | Activity (Rattus norvegicus [6]) | Activity (Rattus norvegicus [7]) | Activity (Rattus norvegicus [8]) | Activity (Rattus norvegicus [20])
63%: inhibition (INH) [18]
active: Activity (Rattus norvegicus [1]) | Activity (Rattus norvegicus [9]) Dose-dependent effect | Activity (Rattus norvegicus [10]) Dose-dependent effect | Activity (Rattus norvegicus [11]) Dose-dependent effect | Activity (Rattus norvegicus [12]) | Activity (Rattus norvegicus [13]) | Activity (Rattus norvegicus [14]) | Activity (Rattus norvegicus [15]) | Activity (Rattus norvegicus [16]) | Activity (Rattus norvegicus [17]) | Activity (Rattus norvegicus [19])
